The source made the active and inactive calls. The calls are words filed in the database; no cut-off is given here.
Tests used:
[1] = Plasma concentration in BALB/c mouse assessed as time until the compound becomes undetectable at 25 mg/kg, po via gavage […]; type: ADME, organism-based; conditions: in vivo
Method in brief: (§1)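 Single oral gavage dose of 25 mg/kg in BALB/c mice; blood sampled at 1, 2, 4, 6, 10, 16, 24 h. Plasma is diluted in PBS with ketoconazole internal standard, extracted with 80% acetonitrile, dried and redissolved. Analysed by reversed-phase HPLC with UV at 291/250 nm, 0.1 μM detection limit. Lifetime is time until undetectable.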

[2] = Hepatic clearance in human liver microsomes at 1 uM preincubated for 5 mins followed by NADPH addition and measured after 45 mins by LC/MS/MS analysis; type: ADME, microsome
[3] = Drug uptake in BALB/c mouse blood at 25 mg/kg, po via gavage measured after 4 hrs post dose by […]; type: ADME, organism-based; conditions: read-out: Drug uptake
Method in brief: (§2)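 BALB/c mice get a single oral gavage dose of 25 mg/kg; tissues are collected 4 h post-dose. About 100 mg tissue is diluted 5-fold in PBS and homogenized. Homogenate is extracted as for plasma (ketoconazole internal standard, acetonitrile extraction) and quantified by HPLC-UV at 291 nm, 0.1 μM detection limit, n=2.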

[4] = Hepatic clearance in Sprague-Dawley rat liver microsomes at 1 uM preincubated for 5 mins followed by NADPH addition and measured after 45 mins by LC/MS/MS analysis; type: ADME, microsome
Method in brief: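 Pooled liver microsomes at 0.5 mg/mL: human (mixed gender), male Sprague-Dawley rat, or male CD-1 mouse, with test compound at 1 μM, triplicate. In vitro t1/2 is scaled to CLint (45 mg microsomes/g liver; 45 g liver/kg scaling factor). CLhep uses well-stirred model with hepatic blood flow 21 (human), 70 (rat), 90 (mouse) mL/min/kg.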

[5] = Intrinsic clearance in CD1 mouse liver microsomes at 1 uM preincubated for 5 mins followed by NADPH addition and measured after 45 mins by LC/MS/MS analysis; type: ADME, microsome; conditions: read-out: CLH
[6] = Drug uptake in BALB/c mouse spleen at 25 mg/kg, po via gavage measured after 4 hrs post dose by […]; type: ADME, organism-based; conditions: read-out: Drug uptake; method in brief: as §2
[7] = Half life in human liver microsomes at 1 uM preincubated for 5 mins followed by NADPH addition and measured by LC/MS/MS analysis; type: ADME, microsome; conditions: microsomes, 1 µM
[8] = Intrinsic clearance in human liver microsomes at 1 uM preincubated for 5 mins followed by NADPH addition and measured after 45 mins by LC/MS/MS analysis; type: ADME, microsome; conditions: read-out: CLH
[9] = Drug uptake in BALB/c mouse lungs at 25 mg/kg, po via gavage measured after 4 hrs post dose by […]; type: ADME, organism-based, Lung; conditions: read-out: Drug uptake; method in brief: as §2
[10] = Drug uptake in BALB/c mouse liver at 25 mg/kg, po via gavage measured after 4 hrs post dose by […]; type: ADME, organism-based; conditions: read-out: Drug uptake; method in brief: as §2
[11] = Drug uptake in BALB/c mouse heart at 25 mg/kg, po via gavage measured after 4 hrs post dose by […]; type: ADME, organism-based; conditions: read-out: Drug uptake; method in brief: as §2
[12] = Half life in Sprague-Dawley rat liver microsomes at 1 uM preincubated for 5 mins followed by NADPH addition and measured by LC/MS/MS analysis; type: ADME, microsome; conditions: microsomes, 1 µM
[13] = Hepatic clearance in CD1 mouse liver microsomes at 1 uM preincubated for 5 mins followed by NADPH addition and measured after 45 mins by LC/MS/MS analysis; type: ADME, microsome
[14] = Intrinsic clearance in Sprague-Dawley rat liver microsomes at 1 uM preincubated for 5 mins followed by NADPH addition and measured after 45 mins by LC/MS/MS analysis; type: ADME, microsome; conditions: read-out: CLH
[15] = Drug uptake in BALB/c mouse brain at 25 mg/kg, po via gavage measured after 4 hrs post dose by […]; type: ADME, organism-based; conditions: read-out: Drug uptake; method in brief: as §2
[16] = Half life in CD1 mouse liver microsomes at 1 uM preincubated for 5 mins followed by NADPH addition and measured by LC/MS/MS analysis; type: ADME, microsome; conditions: mouse, microsomes, 1 µM
[17] = Maximum plasma concentration in BALB/c mouse at 25 mg/kg, po via gavage by […]; type: ADME, organism-based; design: dose 25 mg/kg, route oral; method in brief: as §1
[18] = test system: Trypanosoma cruzi; experiment: Antiparasitic activity against GFP-expressing Trypanosoma cruzi Tulahuen amastigote formss infected in cardiomyocytes assessed as reduction in rate of parasite multiplication within infected cardiomyocytes measured at 72 hrs post infection by fluorescence microscopy; type: functional, organism-based
Method in brief: (§3)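 GFP-expressing trypomastigotes (Tulahuen or Y strain) infect cardiomyocyte monolayers at 10 parasites per cell, in DMEM + 10% FBS. Unbound parasites are washed off. At 24 h of infection, inhibitors at 0.5–25 nM in DMSO/DMEM are added and cultured 48 h. Read-out is at 72 h post-infection as GFP fluorescence (RFU) after PBS wash; microscopy uses paraformaldehyde fixation, DAPI and phalloidin stain. Triplicate.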

[19] = molecular target: Putative lanosterol 14-alpha-demethylase (Leishmania infantum, UniProt A2TEF2); experiment: Binding affinity to Leishmania infantum CYP51 expressed in Escherichia coli
Putative lanosterol 14-alpha-demethylase, sequence (A2TEF2 whole entry): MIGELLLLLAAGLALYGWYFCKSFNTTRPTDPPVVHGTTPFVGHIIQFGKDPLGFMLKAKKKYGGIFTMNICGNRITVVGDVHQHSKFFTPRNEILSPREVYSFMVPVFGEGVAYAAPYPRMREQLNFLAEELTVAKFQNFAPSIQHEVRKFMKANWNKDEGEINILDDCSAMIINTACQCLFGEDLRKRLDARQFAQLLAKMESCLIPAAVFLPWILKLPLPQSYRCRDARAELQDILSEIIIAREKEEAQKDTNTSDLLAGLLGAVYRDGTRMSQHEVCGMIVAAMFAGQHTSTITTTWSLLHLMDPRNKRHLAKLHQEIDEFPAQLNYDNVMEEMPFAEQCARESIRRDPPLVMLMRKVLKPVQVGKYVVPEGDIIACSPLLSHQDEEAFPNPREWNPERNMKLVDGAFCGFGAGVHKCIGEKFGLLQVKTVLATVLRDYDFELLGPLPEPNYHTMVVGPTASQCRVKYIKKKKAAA
Method in brief: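 Purified E. coli-expressed L. infantum CYP51 at 0.5 μM is titrated with ligand at 0.1–1 μM in 5 cm path cuvettes. Difference-spectrum absorbance change Δ(A430−A411) is plotted against ligand concentration. Apparent Kd comes from a Morrison (quadratic) tight-binding fit by nonlinear regression.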

[20] = molecular target: Sterol 14-alpha demethylase (Trypanosoma cruzi (strain CL Brener), UniProt Q7Z1V1); experiment: Binding affinity to Trypanosoma cruzi Y CYP51A expressed in Escherichia coli
Sterol 14-alpha demethylase, sequence (Q7Z1V1 whole entry): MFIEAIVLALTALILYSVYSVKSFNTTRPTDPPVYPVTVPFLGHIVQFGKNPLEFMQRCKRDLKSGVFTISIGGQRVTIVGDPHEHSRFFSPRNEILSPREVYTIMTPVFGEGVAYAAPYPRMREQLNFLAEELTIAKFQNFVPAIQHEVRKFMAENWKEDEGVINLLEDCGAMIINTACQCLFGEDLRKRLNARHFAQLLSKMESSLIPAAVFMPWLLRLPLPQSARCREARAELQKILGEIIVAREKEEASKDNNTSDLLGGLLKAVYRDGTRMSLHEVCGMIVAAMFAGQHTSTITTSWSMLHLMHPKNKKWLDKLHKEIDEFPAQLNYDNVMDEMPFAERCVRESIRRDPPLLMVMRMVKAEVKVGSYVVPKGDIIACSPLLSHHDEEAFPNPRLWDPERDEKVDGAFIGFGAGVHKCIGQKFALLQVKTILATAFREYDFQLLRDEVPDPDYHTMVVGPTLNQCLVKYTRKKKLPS
Method in brief: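 Recombinant CYP51A from Y strain T. cruzi, expressed in E. coli and purified, titrated spectrally at 0.5 μM P450 in 5 cm path cuvettes with ligand over 0.1–1 μM. Type of absorbance change in difference spectra Δ(A430-A411) plotted against ligand concentration. Apparent Kd obtained by fitting to the Morrison quadratic tight-binding equation by nonlinear regression.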

[21] = Lipophilicity, log P of the compound; type: physicochemical; conditions: octanol/water
[22] = test system: Trypanosoma cruzi; experiment: Antiparasitic activity against GFP-expressing Trypanosoma cruzi Y amastigote formss infected in cardiomyocytes assessed as reduction in rate of parasite multiplication within infected cardiomyocytes measured at 72 hrs post infection by fluorescence microscopy; type: functional, organism-based; method in brief: as §3
[23] = molecular target: Sterol 14-alpha demethylase (Trypanosoma cruzi (strain CL Brener)) (UniProt Q7Z1V1); experiment: Inhibition of Trypanosoma cruzi Y CYP51 expressed in Escherichia coli using [3-3H]-eburicol as substrate after 60 mins by LC-MS analysis
Sterol 14-alpha demethylase (Trypanosoma cruzi (strain CL Brener)), sequence (Q7Z1V1 whole entry, looked up): as the sequence (Q7Z1V1 whole entry) above
Method in brief: (§4)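 Reconstituted reaction: 1 μM purified CYP51, 2 μM T. brucei NADPH-P450 reductase, 100 μM dilauroylphosphatidylcholine, isocitrate dehydrogenase/isocitrate regeneration, 50 mM K phosphate pH 7.2, 10% glycerol. [3-3H]sterol substrate at 50 μM final (eburicol for T. cruzi; obtusifoliol for T. brucei and L. infantum) with inhibitor at 1.1 μM final. Preincubate 60 s at 37 °C, start with 100 μM NADPH, run 60 min, EtOAc extraction. Gives % inhibition of 14α-demethylation, triplicate, mean ± SD.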

[24] = molecular target: Putative lanosterol 14-alpha-demethylase (Leishmania infantum) (UniProt A2TEF2); experiment: Inhibition of Leishmania infantum CYP51 expressed in Escherichia coli using [3-3H]-obtusifoliol as substrate after 60 mins by LC-MS analysis; method in brief: as §4
Putative lanosterol 14-alpha-demethylase (Leishmania infantum), sequence (A2TEF2 1-480): as the sequence (A2TEF2 whole entry) above

[25] = molecular target: Lanosterol 14-alpha-demethylase (Trypanosoma brucei brucei (strain 927/4 GUTat10.1)) (UniProt Q385E8); experiment: Inhibition of Trypanosoma brucei […] CYP51 expressed in Escherichia coli using [3-3H]-obtusifoliol as substrate after 60 mins by LC-MS analysis; method in brief: as §4
Lanosterol 14-alpha-demethylase (Trypanosoma brucei brucei (strain 927/4 GUTat10.1)), sequence (Q385E8 1-481): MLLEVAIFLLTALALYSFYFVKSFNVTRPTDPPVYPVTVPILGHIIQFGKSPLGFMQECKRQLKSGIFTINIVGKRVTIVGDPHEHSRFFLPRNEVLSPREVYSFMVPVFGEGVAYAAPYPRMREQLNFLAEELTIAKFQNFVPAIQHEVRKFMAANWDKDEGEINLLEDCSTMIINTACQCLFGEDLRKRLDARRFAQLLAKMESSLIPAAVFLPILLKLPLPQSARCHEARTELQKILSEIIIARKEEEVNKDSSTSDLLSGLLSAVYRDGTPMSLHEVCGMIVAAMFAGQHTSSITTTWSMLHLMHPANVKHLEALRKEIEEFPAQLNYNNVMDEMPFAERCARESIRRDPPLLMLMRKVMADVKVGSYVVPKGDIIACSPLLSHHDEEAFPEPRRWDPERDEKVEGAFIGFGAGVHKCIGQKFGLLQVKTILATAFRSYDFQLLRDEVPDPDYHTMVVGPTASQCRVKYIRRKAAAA

Row | SMILES | Time [1] [h] | CLhep predicted at 1 µM [2] [L/h/kg] | concentration at 4 h [3] [µM] | CLhep predicted at 1 µM [4] [L/h/kg] | CLint scaled at 1 µM [5] [L/h/kg] | concentration at 4 h [6] [µM] | t1/2 [7] [min] | CLint scaled at 1 µM [8] [L/h/kg] | concentration at 4 h [9] [µM] | concentration at 4 h [10] [µM] | concentration at 4 h [11] [µM] | t1/2 [12] [min] | CLhep predicted at 1 µM [13] [L/h/kg] | CLint scaled at 1 µM [14] [L/h/kg] | concentration at 4 h [15] [µM] | t1/2 [16] [min] | Cmax [17] [µM] | logP [21] | also measured
1 | [2H]c1c([2H])c([2H])c(-c2ccc([C@H](Cn3ccnc3)NC(=O)c3ccc(-c4nnc(-c5ccccc5)o4)cc3)c(Cl)c2)c([2H])c1[2H] | < 16 | 0.636 | 4 | 2.74 | 13.2 | 3 | 58 | 1.27 | 26 | 17 | 3 | 22 | 3.83 | 7.86 | 0.2 | 25 | 15 |  | 
2 | O=C(N[C@@H](Cn1ccnc1)c1ccc(-c2ccc(F)cc2)cc1F)c1ccc(-c2nnc(-c3ccccc3)o2)cc1 |  | 0.738 | 22 | 0.852 | 8.7 | 21 | 42 | 1.79 | 74 | 34 | 16 | 158 | 3.34 | 1.06 | 1 | 38 | 24 | 5.44 | EC50 [18]: 1 nM; Kd [19]: 8.4 nM; Kd [20]: 6.8 nM; EC50 [22]: 1.5 nM
3 | O=C(N[C@@H](Cn1ccnc1)c1ccc(Cl)cc1Cl)c1ccc(-c2nnc(-c3ccc(OCC(F)(F)F)cc3F)o2)cc1 | 6 |  | 3 |  |  | 6 |  |  | 38 | 32 | 6 | 48 |  |  | 0.15 |  | 7 |  | inhibition [23]: Active; inhibition [24]: Active; inhibition [25]: Active
4 | O=C(N[C@@H](Cn1ccnc1)c1ccc(Cl)cc1Cl)c1ccc(-c2nnc(-c3ccccc3)o2)cc1 |  |  |  |  |  |  |  |  |  |  |  |  |  |  |  |  |  |  | EC50 [18]: 1.3 nM; Kd [19]: 2 nM; Kd [20]: 8.3 nM; EC50 [22]: 4 nM

Second part, led by results:

Row | Time [1] [h] | CLhep predicted at 1 µM [2] [L/h/kg] | concentration at 4 h [3] [µM] | CLhep predicted at 1 µM [4] [L/h/kg] | CLint scaled at 1 µM [5] [L/h/kg] | concentration at 4 h [6] [µM] | t1/2 [7] [min] | CLint scaled at 1 µM [8] [L/h/kg] | concentration at 4 h [9] [µM] | concentration at 4 h [10] [µM] | concentration at 4 h [11] [µM] | t1/2 [12] [min] | CLhep predicted at 1 µM [13] [L/h/kg] | CLint scaled at 1 µM [14] [L/h/kg] | concentration at 4 h [15] [µM] | t1/2 [16] [min] | Cmax [17] [µM] | logP [21] | SMILES | also measured
5 | 10 | 0.648 | 1 | 1.25 | 6.3 | 2 | 56 | 1.34 | 0.6 | 3 | 0.1 | 95 | 2.9 | 1.78 | 0.1 | 52 | 5 | 4.93 | O=C(N[C@@H](Cn1ccnc1)c1ccc(-c2ccc(F)cc2)cc1Cl)c1ccc(-c2nnc(-c3ccccn3)o2)cc1 | 
6 | 16 | 0.501 | 12 | 1.42 | 3.59 | 6 | 90 | 0.834 | 18 | 20 | 3 | 79 | 2.15 | 2.13 | 0.2 | 91 | 13 |  | O=C(N[C@@H](Cn1ccnc1)c1ccc(-c2ccc(F)cc2)cc1Cl)c1ccc(-c2nnc(-c3ccccc3)o2)cc1 | 
7 |  |  |  |  |  |  |  |  |  |  |  |  |  |  |  |  |  | 4.93 | O=C(N[C@@H](Cn1ccnc1)c1cnc(-c2ccc(F)cc2)cc1Cl)c1ccc(-c2nnc(-c3ccccc3)o2)cc1 | 

— ChEMBL document CHEMBL4257584, “Sterol 14α-Demethylase Structure-Based Optimization of Drug Candidates for Human Infections with the Protozoan Trypanosomatidae” (J Med Chem, 2018)
